The text below walks through data of ChEMBL document CHEMBL4609993, “The architecture of hydrogen and sulfur σ-hole interactions explain differences in the inhibitory potency of C-β-d-glucopyranosyl thiazoles, imidazoles and an N-β-d glucopyranosyl tetrazole for human liver glycogen phosphorylase and offer new insights to structure-based design” (Bioorg Med Chem, 2020).

A word on the pKi: it is −log10 of the Ki, conventionally taken in molar units. A lower pKi goes with a high Ki. The inhibition is how much of the control response was suppressed.

Series [1] addresses T1, Glycogen phosphorylase, liver form (Homo sapiens, UniProt P06737).
T1 sequence (P06737 whole entry): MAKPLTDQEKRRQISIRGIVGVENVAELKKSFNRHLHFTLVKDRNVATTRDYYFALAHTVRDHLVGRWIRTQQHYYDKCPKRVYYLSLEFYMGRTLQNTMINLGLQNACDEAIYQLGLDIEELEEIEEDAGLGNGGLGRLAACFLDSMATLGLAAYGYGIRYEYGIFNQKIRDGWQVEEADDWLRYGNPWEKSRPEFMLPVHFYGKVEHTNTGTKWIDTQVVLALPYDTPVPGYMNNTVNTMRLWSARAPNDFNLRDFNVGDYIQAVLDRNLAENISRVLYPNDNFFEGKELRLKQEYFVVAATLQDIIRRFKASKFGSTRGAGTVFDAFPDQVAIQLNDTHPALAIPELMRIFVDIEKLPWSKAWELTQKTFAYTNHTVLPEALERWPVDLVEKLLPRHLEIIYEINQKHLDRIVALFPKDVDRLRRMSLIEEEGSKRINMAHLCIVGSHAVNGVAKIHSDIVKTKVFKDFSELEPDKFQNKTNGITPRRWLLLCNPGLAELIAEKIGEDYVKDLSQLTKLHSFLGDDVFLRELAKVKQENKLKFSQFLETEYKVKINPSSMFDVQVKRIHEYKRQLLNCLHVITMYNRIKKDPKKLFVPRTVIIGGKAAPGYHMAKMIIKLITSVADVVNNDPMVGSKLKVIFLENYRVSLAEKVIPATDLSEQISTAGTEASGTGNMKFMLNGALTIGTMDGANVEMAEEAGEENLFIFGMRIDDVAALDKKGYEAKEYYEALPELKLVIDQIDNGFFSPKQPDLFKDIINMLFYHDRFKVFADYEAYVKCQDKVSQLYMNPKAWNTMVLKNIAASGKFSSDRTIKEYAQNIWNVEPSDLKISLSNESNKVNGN
Nature of the series: Inhibition of human liver GPa using Glc-1-P as substrate incubated for 15 mins.

The nature of series [2]: Inhibition of rabbit muscle GPb using Glc-1-P as substrate incubated for 15 mins. Set-up: species or system Oryctolagus cuniculus. An outline of the steps: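 Recombinant or rabbit muscle GP assayed by an earlier method. Initial velocities were taken from pseudo-first-order rate constants via the first-order rate equation. Ki came from non-linear regression with explicit weighting of apparent Km against inhibitor concentration, using 4–5 inhibitor levels per compound spanning 1–300 μM.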

Series [3] in a line: Inhibition of rabbit muscle GPa using Glc-1-P as substrate incubated for 15 mins. Set-up: species or system Oryctolagus cuniculus.
In series [4] the test system is HepG2. The series is described as follows: Cytotoxicity against human HepG2 cells assessed as reduction in cell viability at 100 uM measured after 3 and 24 hrs by MTT assay. The class given is cell-based. Particulars: hepg2, 24 h. (Tetrazolium assays rely on reduction of a dye to a coloured formazan, in cell work by metabolically active cells.)
Series [5] is described as follows: Inhibition of rabbit muscle GPb using alpha-D-glucose-1-phosphate as substrate by Lineweaver-Burk plot analysis. Details: species or system Oryctolagus cuniculus.
Series [6] deals with T2, Glycogen phosphorylase, liver form (Homo sapiens) (UniProt P06737).
T2 sequence (whole entry): T1 sequence (P06737 whole entry)
Nature of the series: Inhibition of GP in human HepG2 cells assessed as reduction in GP activity at 100 uM incubated for 3 hrs by Bradford reagent based assay relative to control. The class given is cell-based. An outline of the steps:
(§1)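 HepG2 cells were seeded at 1.0×10^6 per 60 mm dish and attached for 16–18 h. Glycogen was loaded for 16–18 h with 10 nM dexamethasone, 25 mM glucose and 100 nM insulin. Cells were then exposed to inhibitor or vehicle for 3 h in 5 mM glucose plus 100 nM glucagon. Lysates were sonicated in Tris pH 7.5/Triton/PMSF and cleared at 12,000 g. GP activity (nmol/min/mg, Bradford protein) came from a linear fit of 5 time points.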

Series [7] concerns HepG2. Nature of the series: Cytotoxicity against human HepG2 cells assessed as reduction in cell viability at >200 uM incubated for 24 hrs by MTT assay. The class given is cell-based. Particulars: hepg2, 24 h.
For series [8], the target named is T2, Glycogen phosphorylase, liver form (Homo sapiens). Nature of the series: Inhibition of GP in human HepG2 cells assessed as reduction in GP activity at 335 uM incubated for 3 hrs by Bradford reagent based assay relative to control. The class given is cell-based. An outline of the steps:
as §1

Series [9] shares this target. Nature of the series: Inhibition of GP in human HepG2 cells assessed as reduction in GP activity at 500 uM incubated for 3 hrs by Bradford reagent based assay relative to control. The class given is cell-based. The method, boiled down: as §1
Series [10] is described as follows: Cytotoxicity against human HepG2 cells assessed as reduction in cell viability at 200 and 300 uM incubated for 3 hrs by MTT assay. Format: cell-based. As to conditions: read-out: INH.

Molecules are shown by their SMILES. pKi: −log10 of the molar value. Some results are limits rather than exact numbers.

In the case of `OC[C@H]1O[C@@H](n2nnc(-c3ccccc3)n2)[C@H](O)[C@@H](O)[C@@H]1O`, the pKi in series [1] is 3.87; in series [2], 3.79; in series [3], 3.84.

As for `OC[C@H]1O[C@@H](c2c[nH]c(-c3ccc4ccccc4c3)n2)[C@H](O)[C@@H](O)[C@@H]1O`, the Activity entry in the series on HepG2 [4] was “Non-Toxic”. In addition, the pKi in [5] was 5.34; in [1], 5.49; in series [3], 5.80. The inhibition in series [6] amounted to 60%.

In the case of `OC[C@H]1O[C@@H](c2nc(-c3ccc4ccccc4c3)cs2)[C@H](O)[C@@H](O)[C@@H]1O`, the pKi was 4.11 in series [1] and 4.16 in series [3].

The molecule `OC[C@H]1O[C@@H](c2nc(-c3ccccc3)n[nH]2)[C@H](O)[C@@H](O)[C@@H]1O` gave a pKi in [3] of 5.76.

Turning to `OC[C@H]1O[C@@H](c2csc(-c3ccccc3)n2)[C@H](O)[C@@H](O)[C@@H]1O`, the pKi in series [5] is 3.49; in [1], 3.76; in series [3], 4.12.

As to `OC[C@H]1O[C@@H](c2c[nH]c(-c3ccccc3)n2)[C@H](O)[C@@H](O)[C@@H]1O`, in the series on HepG2 [7], the Activity entry was “Toxic”. Further, the pKi in series [5] was 4.16; in series [1] it was 4.59; in series [3], 4.75. Moreover, the inhibition amounted to 50% in [8] and 60% in series [9].

As for `OC[C@H]1O[C@@H](c2csc(-c3ccc4ccccc4c3)n2)[C@H](O)[C@@H](O)[C@@H]1O`, the Activity entry with HepG2 [7] is on record as “Toxic”. The pKi is 4.58 in series [5], 4.36 in series [1] and 4.55 in series [3]. The cytotoxicity at 3 h in [10] was less than 10%. Also, the inhibition in series [9] was less than 25%.

As for `OC[C@H]1O[C@@H](c2nc(-c3ccccc3)cs2)[C@H](O)[C@@H](O)[C@@H]1O`, the pKi in series [1] is 3.74; in [3], 3.80.
